Assay results as given in ChEMBL document CHEMBL4689842, “EUbOPEN Chemogenomics Library wave 1” (2021).

Tested on: HEK-293T
Assay: Multiplex assay against HEK293T;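 on Population Tubulin-Different-Phenotype (%): share of the cells with healthy nuclei that show this phenotype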
Format: toxicity, cell-based
Conditions: human
In short: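 Compound was added to live cells that had been stained at seeding with Hoechst33342, BioTracker Green Microtubule Cytoskeleton Dye, MitoTracker Red and Annexin V Alexa Fluor 680, and imaging followed on a CQ1 microscope at 37°C and 5% CO2. CellPathfinder machine-learning gating divided cells into Hoechst high-intensity objects or normal cells, normal cells into healthy, pyknosed or fragmented nuclei, and pyknosed cells into mitotic or apoptotic. Tubulin, mitochondrial-mass and membrane-permeability phenotypes are per cents of healthy-nucleus cells.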

[1] = 12 h, 1 µM, compound concentration 1 uM, replicate 1
[2] = 12 h, 1 µM, compound concentration 1 uM, replicate 2
[3] = 12 h, 10 µM, compound concentration 10 uM, replicate 1
[4] = 12 h, 10 µM, compound concentration 10 uM, replicate 2
[5] = 24 h, 1 µM, compound concentration 1 uM, replicate 1
[6] = 24 h, 1 µM, compound concentration 1 uM, replicate 2
[7] = 24 h, 10 µM, compound concentration 10 uM, replicate 1
[8] = 24 h, 10 µM, compound concentration 10 uM, replicate 2
[9] = 48 h, 1 µM, compound concentration 1 uM, replicate 1
[10] = 48 h, 1 µM, compound concentration 1 uM, replicate 2
[11] = 48 h, 10 µM, compound concentration 10 uM, replicate 1
[12] = 48 h, 10 µM, compound concentration 10 uM, replicate 2

Q: Which “Population Apoptotic (%)” value [1] does the source give for `O=C1N/C(=N/c2ccccc2F)S/C1=C\c1ccc(C(=O)O)cc1` here?
A: Its value is 31%.

Q: What about the “Population Fragmented Nuclei (%)” value [1] of the same compound?
A: The value was 14%.

Q: What about the “Population Healthy Nuclei (%)” value [1] of the same compound?
A: The value was 38%.

Q: What about the “Population Hoechst High Intensity Objects (%)” value [1] of the same compound?
A: Its value is 14%.

Q: And the “Population Membrane Permeable-Phenotype (%)” value [1]?
A: The value was 0%.

Q: And the “Population Mitochondria Different-Phenotype (%)” value [1]?
A: The value was 70%.

Q: And the “Population Mitotic Cells (%)” value [1]?
A: Its value is 68%.

Q: And the “Population Normal (%)” value [1]?
A: Its value is 85%.

Q: And the “Population Pyknosed Nuclei (%)” value [1]?
A: Its value is 46%.

Q: And the “Population Tubulin-Different-Phenotype (%)” value [1]?
A: Its value is 21%.

Q: And the “Total Cell Count” value [1]?
A: Its value is 182.

Q: And the “Population Apoptotic (%)” value [2]?
A: Its value is 8%.

Q: What about the “Population Fragmented Nuclei (%)” value [2] of the same compound?
A: The value was 6%.

Q: What about the “Population Healthy Nuclei (%)” value [2] of the same compound?
A: The value was 42%.

Q: What about the “Population Hoechst High Intensity Objects (%)” value [2] of the same compound?
A: The value was 4%.

Q: What about the “Population Membrane Permeable-Phenotype (%)” value [2] of the same compound?
A: Its value is 6%.

Q: And the “Population Mitochondria Different-Phenotype (%)” value [2]?
A: Its value is 6%.

Q: And the “Population Mitotic Cells (%)” value [2]?
A: Its value is 91%.

Q: And the “Population Normal (%)” value [2]?
A: Its value is 95%.

Q: And the “Population Pyknosed Nuclei (%)” value [2]?
A: The value was 50%.

Q: What about the “Population Tubulin-Different-Phenotype (%)” value [2] of the same compound?
A: The value was 6%.

Q: And the “Total Cell Count” value [2]?
A: Its value is 145.

Q: What about the “Population Apoptotic (%)” value [3] of the same compound?
A: Its value is 36%.

Q: And the “Population Fragmented Nuclei (%)” value [3]?
A: The value was 10%.

Q: And the “Population Healthy Nuclei (%)” value [3]?
A: The value was 38%.

Q: And the “Population Hoechst High Intensity Objects (%)” value [3]?
A: Its value is 14%.

Q: And the “Population Membrane Permeable-Phenotype (%)” value [3]?
A: The value was 4%.

Q: And the “Population Mitochondria Different-Phenotype (%)” value [3]?
A: Its value is 63%.

Q: What about the “Population Mitotic Cells (%)” value [3] of the same compound?
A: The value was 63%.

Q: And the “Population Normal (%)” value [3]?
A: The value was 85%.

Q: What about the “Population Pyknosed Nuclei (%)” value [3] of the same compound?
A: Its value is 50%.

Q: And the “Population Tubulin-Different-Phenotype (%)” value [3]?
A: The value was 33%.

Q: What about the “Total Cell Count” value [3] of the same compound?
A: Its value is 203.

Q: What about the “Population Apoptotic (%)” value [4] of the same compound?
A: The value was 10%.

Q: What about the “Population Fragmented Nuclei (%)” value [4] of the same compound?
A: Its value is 4%.

Q: And the “Population Healthy Nuclei (%)” value [4]?
A: The value was 51%.

Q: What about the “Population Hoechst High Intensity Objects (%)” value [4] of the same compound?
A: Its value is 3%.

Q: And the “Population Membrane Permeable-Phenotype (%)” value [4]?
A: Its value is 5%.

Q: And the “Population Mitochondria Different-Phenotype (%)” value [4]?
A: The value was 18%.

Q: And the “Population Mitotic Cells (%)” value [4]?
A: The value was 89%.

Q: What about the “Population Normal (%)” value [4] of the same compound?
A: The value was 96%.

Q: What about the “Population Pyknosed Nuclei (%)” value [4] of the same compound?
A: Its value is 43%.

Q: And the “Population Tubulin-Different-Phenotype (%)” value [4]?
A: Its value is 16%.

Q: What about the “Total Cell Count” value [4] of the same compound?
A: The value was 212.

Q: And the “Population Apoptotic (%)” value [5]?
A: Its value is 43%.

Q: And the “Population Fragmented Nuclei (%)” value [5]?
A: Its value is 16%.

Q: And the “Population Healthy Nuclei (%)” value [5]?
A: The value was 38%.

Q: What about the “Population Hoechst High Intensity Objects (%)” value [5] of the same compound?
A: Its value is 12%.

Q: What about the “Population Membrane Permeable-Phenotype (%)” value [5] of the same compound?
A: The value was 3%.

Q: And the “Population Mitochondria Different-Phenotype (%)” value [5]?
A: The value was 46%.

Q: And the “Population Mitotic Cells (%)” value [5]?
A: Its value is 56%.

Q: And the “Population Normal (%)” value [5]?
A: Its value is 87%.

Q: What about the “Population Pyknosed Nuclei (%)” value [5] of the same compound?
A: The value was 45%.

Q: What about the “Population Tubulin-Different-Phenotype (%)” value [5] of the same compound?
A: The value was 24%.

Q: What about the “Total Cell Count” value [5] of the same compound?
A: The value was 185.

Q: What about the “Population Apoptotic (%)” value [6] of the same compound?
A: The value was 8%.

Q: And the “Population Fragmented Nuclei (%)” value [6]?
A: The value was 6%.

Q: And the “Population Healthy Nuclei (%)” value [6]?
A: The value was 56%.

Q: What about the “Population Hoechst High Intensity Objects (%)” value [6] of the same compound?
A: Its value is 5%.

Q: What about the “Population Membrane Permeable-Phenotype (%)” value [6] of the same compound?
A: The value was 12%.

Q: And the “Population Mitochondria Different-Phenotype (%)” value [6]?
A: The value was 13%.

Q: And the “Population Mitotic Cells (%)” value [6]?
A: The value was 91%.

Q: And the “Population Normal (%)” value [6]?
A: The value was 94%.

Q: And the “Population Pyknosed Nuclei (%)” value [6]?
A: The value was 36%.

Q: What about the “Population Tubulin-Different-Phenotype (%)” value [6] of the same compound?
A: The value was 21%.

Q: What about the “Total Cell Count” value [6] of the same compound?
A: Its value is 168.

Q: And the “Population Apoptotic (%)” value [7]?
A: The value was 51%.

Q: What about the “Population Fragmented Nuclei (%)” value [7] of the same compound?
A: The value was 13%.

Q: What about the “Population Healthy Nuclei (%)” value [7] of the same compound?
A: Its value is 46%.

Q: And the “Population Hoechst High Intensity Objects (%)” value [7]?
A: Its value is 16%.

Q: And the “Population Membrane Permeable-Phenotype (%)” value [7]?
A: Its value is 5%.

Q: What about the “Population Mitochondria Different-Phenotype (%)” value [7] of the same compound?
A: The value was 48%.

Q: What about the “Population Mitotic Cells (%)” value [7] of the same compound?
A: Its value is 48%.

Q: What about the “Population Normal (%)” value [7] of the same compound?
A: Its value is 83%.

Q: And the “Population Pyknosed Nuclei (%)” value [7]?
A: The value was 39%.

Q: And the “Population Tubulin-Different-Phenotype (%)” value [7]?
A: The value was 26%.

Q: What about the “Total Cell Count” value [7] of the same compound?
A: Its value is 236.

Q: What about the “Population Apoptotic (%)” value [8] of the same compound?
A: The value was 13%.

Q: And the “Population Fragmented Nuclei (%)” value [8]?
A: The value was 5%.

Q: What about the “Population Healthy Nuclei (%)” value [8] of the same compound?
A: The value was 69%.

Q: What about the “Population Hoechst High Intensity Objects (%)” value [8] of the same compound?
A: The value was 4%.

Q: What about the “Population Membrane Permeable-Phenotype (%)” value [8] of the same compound?
A: Its value is 8%.

Q: What about the “Population Mitochondria Different-Phenotype (%)” value [8] of the same compound?
A: The value was 17%.

Q: And the “Population Mitotic Cells (%)” value [8]?
A: The value was 86%.

Q: What about the “Population Normal (%)” value [8] of the same compound?
A: The value was 96%.

Q: And the “Population Pyknosed Nuclei (%)” value [8]?
A: The value was 25%.

Q: And the “Population Tubulin-Different-Phenotype (%)” value [8]?
A: Its value is 24%.

Q: What about the “Total Cell Count” value [8] of the same compound?
A: Its value is 275.

Q: What about the “Population Apoptotic (%)” value [9] of the same compound?
A: Its value is 44%.

Q: And the “Population Fragmented Nuclei (%)” value [9]?
A: The value was 20%.

Q: What about the “Population Healthy Nuclei (%)” value [9] of the same compound?
A: The value was 43%.

Q: What about the “Population Hoechst High Intensity Objects (%)” value [9] of the same compound?
A: Its value is 16%.

Q: What about the “Population Membrane Permeable-Phenotype (%)” value [9] of the same compound?
A: Its value is 2%.

Q: And the “Population Mitochondria Different-Phenotype (%)” value [9]?
A: The value was 27%.

Q: And the “Population Mitotic Cells (%)” value [9]?
A: The value was 55%.

Q: What about the “Population Normal (%)” value [9] of the same compound?
A: Its value is 83%.

Q: What about the “Population Pyknosed Nuclei (%)” value [9] of the same compound?
A: The value was 36%.

Q: What about the “Population Tubulin-Different-Phenotype (%)” value [9] of the same compound?
A: The value was 26%.

Q: And the “Total Cell Count” value [9]?
A: The value was 254.

Q: And the “Population Apoptotic (%)” value [10]?
A: Its value is 14%.

Q: And the “Population Fragmented Nuclei (%)” value [10]?
A: The value was 6%.

Q: What about the “Population Healthy Nuclei (%)” value [10] of the same compound?
A: The value was 80%.

Q: What about the “Population Hoechst High Intensity Objects (%)” value [10] of the same compound?
A: Its value is 5%.

Q: And the “Population Membrane Permeable-Phenotype (%)” value [10]?
A: Its value is 11%.

Q: What about the “Population Mitochondria Different-Phenotype (%)” value [10] of the same compound?
A: Its value is 6%.

Q: And the “Population Mitotic Cells (%)” value [10]?
A: The value was 85%.

Q: And the “Population Normal (%)” value [10]?
A: Its value is 94%.

Q: And the “Population Pyknosed Nuclei (%)” value [10]?
A: Its value is 12%.

Q: And the “Population Tubulin-Different-Phenotype (%)” value [10]?
A: Its value is 24%.

Q: And the “Total Cell Count” value [10]?
A: Its value is 299.

Q: And the “Population Apoptotic (%)” value [11]?
A: The value was 29%.

Q: And the “Population Fragmented Nuclei (%)” value [11]?
A: The value was 18%.

Q: What about the “Population Healthy Nuclei (%)” value [11] of the same compound?
A: The value was 45%.

Q: And the “Population Hoechst High Intensity Objects (%)” value [11]?
A: Its value is 11%.

Q: And the “Population Membrane Permeable-Phenotype (%)” value [11]?
A: The value was 2%.

Q: And the “Population Mitochondria Different-Phenotype (%)” value [11]?
A: Its value is 19%.

Q: And the “Population Mitotic Cells (%)” value [11]?
A: Its value is 70%.

Q: What about the “Population Normal (%)” value [11] of the same compound?
A: Its value is 88%.

Q: What about the “Population Pyknosed Nuclei (%)” value [11] of the same compound?
A: Its value is 35%.

Q: What about the “Population Tubulin-Different-Phenotype (%)” value [11] of the same compound?
A: The value was 21%.

Q: What about the “Total Cell Count” value [11] of the same compound?
A: The value was 279.

Q: What about the “Population Apoptotic (%)” value [12] of the same compound?
A: The value was 6%.

Q: And the “Population Fragmented Nuclei (%)” value [12]?
A: Its value is 6%.

Q: And the “Population Healthy Nuclei (%)” value [12]?
A: The value was 83%.

Q: What about the “Population Hoechst High Intensity Objects (%)” value [12] of the same compound?
A: Its value is 2%.

Q: What about the “Population Membrane Permeable-Phenotype (%)” value [12] of the same compound?
A: The value was 3%.

Q: What about the “Population Mitochondria Different-Phenotype (%)” value [12] of the same compound?
A: The value was 5%.

Q: What about the “Population Mitotic Cells (%)” value [12] of the same compound?
A: The value was 94%.

Q: What about the “Population Normal (%)” value [12] of the same compound?
A: Its value is 97%.

Q: What about the “Population Pyknosed Nuclei (%)” value [12] of the same compound?
A: The value was 9%.

Q: What about the “Population Tubulin-Different-Phenotype (%)” value [12] of the same compound?
A: The value was 14%.

Q: And the “Total Cell Count” value [12]?
A: Its value is 534.
